# Assay results from different studies.
# Each line is one published result; the experiments were not run side by side.
# PLK4: Serine/threonine-protein kinase PLK4 (PLK4, Homo sapiens, UniProt O00444)
# nupG: nupG (Escherichia coli, UniProt P0AFF4)
# PIK3C3: Phosphatidylinositol 3-kinase catalytic subunit type 3 (PIK3C3, Homo sapiens, UniProt Q8NEB9)
# OPRL1: Nociceptin receptor (OPRL1, Homo sapiens, UniProt P41146)
SMILES,target,assay,setting,endpoint,value
CN1CCN(c2ccc(Nc3ncc4cc(C#N)c(=O)n(C5CCCC5)c4n3)cc2)CC1,"Calcium/calmodulin-dependent protein kinase type II subunit beta (CAMK2B, Homo sapiens, UniProt Q13554)","enzyme activity, inhibitor",,IC50,> 10 µM
Nc1nc2c(ncn2[C@@H]2O[C@H](COP(=O)(O)OP(=O)(O)O)[C@@H](OP(=O)(O)OP(=O)(O)O)[C@H]2O)c(=O)[nH]1,"pgk (Escherichia coli, UniProt P0A799)","binding, ITC",,Kd,493 µM
CC1Cc2ccccc2N1C(=O)NCCCCN(C)[C@@H]1Cc2cccc3[nH]c(=O)n(c23)C1 (mixture of isomers),"5-hydroxytryptamine receptor 1A (HTR1A, Homo sapiens, UniProt P08908)","ligand displacement, radioligand",,Ki,0.0237 µM
C[C@H]1Oc2cc(cnc2N)-c2c(nn(C)c2C#N)CN(C)C(=O)c2ccc(F)cc21,PLK4,cell-free assay,lysate,Ki,0.107 µM
Nc1nc2c(ncn2[C@@H]2O[C@H](CO)[C@@H](O)[C@H]2O)c(=O)[nH]1,nupG,"binding, ITC",,Kd,46.7 µM
Cc1occc(=S)c1O,"Carbonic anhydrase 14 (CA14, Homo sapiens, UniProt Q9ULX7)","enzyme activity, inhibitor, stopped-flow",,Ki,6.7 µM
C=CC(=O)N1CCC(C(=O)N(C)CC(=O)N2CCN(c3nc(-c4cnc(N)nc4C(F)F)nc(N4CCOCC4)n3)CC2)CC1,PIK3C3,"binding, competition with immobilised ligand",,Kd,0.275 µM
CNCC[C@@H](Oc1ccccc1CCCF)c1ccccc1,"Norepinephrine transporter (Slc6a2, Rattus norvegicus, UniProt Q9WTR4)","ligand displacement, radioligand",cell membranes,Ki,0.023 µM
CCOc1cc(-c2nncn2C)ccc1Nc1ncc2cc(C)nc(NCC(C)(C)C)c2n1,PLK4,"binding, competition with immobilised ligand",,Kd,0.071 µM
C=C(C)[C@@H]1CC=C(C)C(=O)C1,"OR1A1 (Homo sapiens, UniProt Q9P1Q5)","cAMP, agonist, luciferase",,EC50,7.29 µM
CCC(=O)N1CCC(C(=O)NCC(=O)N2CCN(c3nc(-c4cnc(N)nc4C(F)F)nc(N4CCOCC4)n3)CC2)CC1,PIK3C3,"binding, competition with immobilised ligand",,Kd,0.1 µM
CNc1nc(C#Cc2ccc(Cl)s2)nc2c1ncn2[C@H]1[C@H](O)[C@H](O)[C@]2(C(=O)OCc3ccccc3)C[C@H]12,OPRL1,"ligand displacement, radioligand",,Ki,> 10 µM
Cc1nc(NC(=O)N2CCC[C@H]2C(N)=O)sc1-c1ccnc(C(C)(C)C(F)(F)F)c1,PIK3C3,"binding, competition with immobilised ligand",,Kd,24.5 µM
C[C@]12CC[C@H](O)CC1=CC[C@@H]1[C@@H]2CC[C@]2(C)C(c3cccnc3)=CC[C@@H]12,"Estrogen receptor (ESR1, Homo sapiens, UniProt P03372, Y537C)","ligand displacement in cells, radioligand",,Ki,0.25 µM
CCOC(=O)[C@@]12C[C@@H]1[C@@H](n1cnc3c(NC)nc(C#Cc4ccc(Cl)s4)nc31)[C@H](O)[C@@H]2O,OPRL1,"ligand displacement, radioligand",,Ki,> 10 µM
OC[C@H]1OC(O)[C@H](O)[C@@H](O)[C@@H]1O (some centres unmarked),"Hexokinase-1 (Homo sapiens, UniProt P19367)","binding, MST",,Kd,158 µM
Nc1ncnc2c1ncn2[C@@H]1O[C@H](CO)[C@@H](O)[C@H]1O,nupG,"binding, ITC",,Kd,99.7 µM
Cc1cc(Nc2cc3ncccc3c(N[C@@H]3C[C@H]4CC[C@@H](C3)N4CCC#N)n2)n[nH]1,"Death-associated protein kinase 3 (DAPK3, Homo sapiens, UniProt O43293)","binding, competition with immobilised ligand",,Kd,0.019 µM
N[C@H]1C[C@@H](C(=O)O)CC1=C(C(F)(F)F)C(F)(F)F,"Ornithine aminotransferase, mitochondrial (OAT, Homo sapiens, UniProt P04181)","binding, stopped-flow",,Kd,3000 µM
O=c1ccn([C@@H]2O[C@H](COP(=O)(O)OP(=O)(O)O[C@H]3OC[C@@H](O)[C@H](O)[C@H]3O)[C@@H](O)[C@H]2O)c(=O)[nH]1,"UDP-glucose 6-dehydrogenase (UGDH, Homo sapiens, UniProt O60701)","enzyme activity, inhibitor",,Ki,0.18 µM
